Experimental findings from ChEMBL document CHEMBL1127425, “Latent alkyl isocyanates as inhibitors of aldehyde dehydrogenase in vivo” (1994) are described below.

The structures appear in SMILES notation.

Aldehyde dehydrogenase, mitochondrial ALDH2 (Rattus norvegicus), sequence (P11884 whole entry, looked up): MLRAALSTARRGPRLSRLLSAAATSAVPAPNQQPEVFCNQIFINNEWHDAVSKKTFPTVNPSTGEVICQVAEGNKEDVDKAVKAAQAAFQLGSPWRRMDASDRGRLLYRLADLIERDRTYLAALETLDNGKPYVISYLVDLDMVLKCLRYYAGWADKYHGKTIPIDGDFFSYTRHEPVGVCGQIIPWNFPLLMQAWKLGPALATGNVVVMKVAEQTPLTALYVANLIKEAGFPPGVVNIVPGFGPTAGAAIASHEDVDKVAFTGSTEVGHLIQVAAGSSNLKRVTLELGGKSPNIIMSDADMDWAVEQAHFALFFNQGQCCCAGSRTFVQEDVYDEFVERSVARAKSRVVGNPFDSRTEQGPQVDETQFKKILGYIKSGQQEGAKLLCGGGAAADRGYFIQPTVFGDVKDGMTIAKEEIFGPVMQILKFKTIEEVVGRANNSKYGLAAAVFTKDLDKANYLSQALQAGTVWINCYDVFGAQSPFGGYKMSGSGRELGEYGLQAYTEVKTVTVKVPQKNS

One assay concerns the target Aldehyde dehydrogenase, mitochondrial ALDH2 (Rattus norvegicus) (UniProt P11884). Kind of assay: Evaluated for inhibition of hepatic mitochondrial Aldehyde dehydrogenase (ALDH) from rat. As to conditions: concentration not given here.
Consider `CCCNC(=O)N(CC)S(=O)(=O)c1ccc(Cl)cc1`, for which the inhibition worked out at 78%.

Another assay shares this target. Kind of assay: Evaluated for inhibition of class II mitochondrial Aldehyde dehydrogenase (ALDH) in osmotically disrupted mitochondria from rat. The conditions noted are these: concentration not given here.
Compound `CCCNC(=O)N(C)S(=O)(=O)c1ccc(Cl)cc1` came in with an inhibition of 74%.

Another assay has as its system Rattus norvegicus. As to the kind of experiment: Compound was evaluated for blood acetaldehyde levels elicited by compound after ethanol administration to rat. It is filed as functional.
Conditions: not given
The essentials:
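Fasted male Sprague-Dawley rats (160–200 g) got test agent at 1.0 mmol/kg ip at time zero, suspended in 2% aqueous CMC (peanut oil for the trifluoroacetyl pro-prodrug and N1-EtCP). Ethanol 2.0 g/kg ip followed at 2 h. Rats were killed 1 h after ethanol and blood AcH was measured. Chlorpropamide served as positive control and vehicle alone as control. Groups of three were used, repeated with three more when active. Results are mean ± SEM, ANOVA with Newman-Keuls.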
In turn, `CCCNC(=O)NS(=O)(=O)c1ccc(Cl)cc1` [CHLORPROPAMIDE] returned an Acetaldehyde level of roughly 170 µM.

As for `CCCNC(=O)N1C(=O)c2ccccc2S1(=O)=O`, the Acetaldehyde level was roughly 500 µM.

The compound `CCCNC(=O)N(CC)S(=O)(=O)c1ccc(Cl)cc1` displayed an Acetaldehyde level of roughly 410 µM. On the same count and under the same terms, as for `C=CCN(C(=O)NCCC)S(=O)(=O)c1ccc(Cl)cc1`, the figure is roughly 750 µM.

On to `CCCNC(=O)N1C(=O)CNC1=O`, for which the Acetaldehyde level is roughly 0 µM. `CCCNC(=O)SCc1ccccc1`: the Acetaldehyde level worked out at 550 µM. On the same count and under the same terms, next, `CCCN(C(=O)N(CC)S(=O)(=O)c1ccc(Cl)cc1)C(=O)C(F)(F)F`: roughly 450 µM. The same measure, in the same setting: as for `CCCNC(=O)n1c(=O)cc[nH]c1=O`, the figure is 700 µM; as for `CCCN1C(=O)CN(S(=O)(=O)c2ccc(Cl)cc2)C1=O`, 20 µM.

The target in another assay is Aldehyde dehydrogenase, mitochondrial (Rattus norvegicus) (UniProt P11884). As to the kind of experiment: Compound was evaluated for inhibition of class II aldehyde dehydrogenase in intact rat liver mitochondria in vitro at 1 mM.
Conditions: not given
Regarding `CCCNC(=O)N(C)S(=O)(=O)c1ccc(Cl)cc1`, the Inhibition was determined as 49%.
